Data published in paper PMC5756068 (Nature chemical biology, 2016).

How the values were obtained:
Mia Paca-2 cells = assay: Downstream effects of peptide expression, Western blot, Mia Paca-2; assay type: cell-based
RWP1 cells [1] = assay: Downstream effects of peptide expression, Western blot, RWP1; assay type: cell-based, human
Panc 02.03 cells = assay: Downstream effects of peptide expression, Western blot, Panc 02.03; assay type: cell-based
HEK293T cells = assay: Downstream effects of peptide expression, Western blot, HEK293T; assay type: cell-based, human
[2] = system: AKT (S473) phosphorylation in RWP1 cells; assay: Serum-induced AKT; assay type: cell-based, human; conditions: RWP1 starved 24 hours, 10% FBS for 20 minutes; Western blot
Summary of the method: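 Peptide expressed or not in RWP1 cells, which were starved 24 h and then given 10% FBS for 20 min. Lysate proteins run on 10% Bis-Tris SDS-PAGE and transferred to PVDF. Blots probed with anti-AKT (1:1000) or anti-phospho-AKT S473 (1:1000), then HRP secondary (1:2500), with ECL detection. Paired with HEK293T cells treated the same way.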

RWP1 cells [3] = assay: Cell viability with synthetic lipidated peptides, RWP1; assay type: cell-based, human; conditions: duplicate
cell cycle = assay: FACS analysis of cell cycle; assay type: cell-based; conditions: triplicate
[4] = Downstream effect of peptide, gels of Fig. 4 and Supplementary Fig. 7; assay type: cell-based; conditions: triplicate; cell line not stated
SFN = assay: shRNA-induced cell viability rescue, SFN knockdown; assay type: cell-based; conditions: shRNA cells transfected with peptide; triplicate
GCHFR = assay: shRNA-induced cell viability rescue, GCHFR knockdown; assay type: cell-based; conditions: shRNA cells transfected with peptide; triplicate
MDM2 [5] = assay: shRNA-induced cell viability rescue, MDM2 knockdown; assay type: cell-based; conditions: shRNA cells transfected with peptide; triplicate
MDM2 [6] = assay: FRET microscopy, peptide-GFP and MDM2-mCherry; assay type: binding; conditions: HEK293T cells, confocal FRET microscopy, 48 h after transfection
Summary of the method: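 HEK293T cells were seeded at 5 × 10^4 per well on poly-L-lysine-coated glass coverslips and kept at 37°C in 5% CO2. They were co-transfected with GFP-fused peptide and mCherry-fused target, then fixed with 4% paraformaldehyde 48 h later, washed in PBS and imaged by confocal FRET microscopy at room temperature. Laser power and PMT gain were held constant. […] excitation was used with FRET detection at […]. Net FRET was obtained by subtracting GFP bleed-through and mCherry direct emission. Controls expressed GFP and/or mCherry alone.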

Substance: PSSLAYSLKKH
- p21 level (Mia Paca-2 cells): accumulation of p53 and p21
- p53 level (Mia Paca-2 cells): accumulation of p53 and p21
- p21 level (RWP1 cells [1]): accumulation of p53 and p21
- p53 level (RWP1 cells [1]): accumulation of p53 and p21
- p21 level (Panc 02.03 cells): accumulation of p53 and p21
- p53 level (Panc 02.03 cells): accumulation of p53 and p21
- p21 level (HEK293T cells): did not affect the level of p53 and p21
- p53 level (HEK293T cells): did not affect the level of p53 and p21

Substance: KFFCTIL
- serum-induced AKT phosphorylation [2]: inhibited the increase in AKT phosphorylation
- p21 level (RWP1 cells [1]): increased the expression of p21
- phospho-AKT (S473) level (RWP1 cells [1]): decrease of the level of phospho-AKT (S473)
- p21 level (Panc 02.03 cells): increased the expression of p21
- phospho-AKT (S473) level (Panc 02.03 cells): decrease of the level of phospho-AKT (S473)
- phospho-AKT (S473) level (HEK293T cells): did not affect the level of phospho-AKT

Substance: RTLSQLYCSYGPLT
- p21 level (RWP1 cells [1]): increases the expression of p53 and p21
- p53 level (RWP1 cells [1]): increases the expression of p53 and p21
- p21 level (Panc 02.03 cells): increases the expression of p53 and p21
- p53 level (Panc 02.03 cells): increases the expression of p53 and p21

Substance: Pal-RTLSQLYCSYGPLT-OH [MUS81-1]
- effect on cell viability (in words) (RWP1 cells [3]): strong dosage dependent effects on cell viability

Substance: Pal-NPFREKKFFCTIL-NH2 [GNG4-1]
- effect on cell viability (in words) (RWP1 cells [3]): strong dosage dependent effects on cell viability

Substance: TEGPDSD
- cdc2 expression (Mia Paca-2 cells): reduced expression of both cyclin B1 and cdc2
- cyclin A2 expression (Mia Paca-2 cells): increase of cyclin A2 expression
- cyclin B1 expression (Mia Paca-2 cells): reduced expression of both cyclin B1 and cdc2
- effect on cell cycle (cell cycle; FACS, DAPI, 24, 72 and 120 hours, cell line not stated): cell cycle arrest in G2
- percentage of GFP positive cells vs GFP alone (cell cycle; different time points): similar
- cdc2 expression (RWP1 cells [1]): reduced expression of both cyclin B1 and cdc2
- cyclin A2 expression (RWP1 cells [1]): increase of cyclin A2 expression
- cyclin B1 expression (RWP1 cells [1]): reduced expression of both cyclin B1 and cdc2
- cyclin A2 expression (Panc 02.03 cells): increase of cyclin A2 expression
- cdc2 level [4]: decrease in cyclin B1 and cdc2 levels
- cyclin A level [4]: increase in cyclin A
- cyclin B1 level [4]: decrease in cyclin B1 and cdc2 levels
- rescue of peptide phenotype by knockdown of SFN (SFN): showed rescue of the peptide phenotype

Substance: VWCLHKE
- rescue of peptide phenotype by knockdown of GCHFR (GCHFR): showed rescue of the peptide phenotype

Substance: ETFSDLW
- rescue of peptide phenotype by knockdown of MDM2 (MDM2 [5]): showed rescue of the peptide phenotype
- p21 level (Mia Paca-2 cells): increase in p21 levels
- p53 level (Mia Paca-2 cells): decrease in degradation of p53
- p21 level (RWP1 cells [1]): increase in p21 levels
- p53 level (RWP1 cells [1]): decrease in degradation of p53
- FRET signal with MDM2 (MDM2 [6]): Positive FRET signals
- p21 level (Panc 02.03 cells): increase in p21 levels
- p53 level (Panc 02.03 cells): decrease in degradation of p53
- P53 level [4]: increasing P53 levels

Substance: Pal-PSSLAYSLKKH-OH [INCENP-1]
- effect on cell viability (in words) (RWP1 cells [3]): strong dosage dependent effects on cell viability
